The list is not random: actives were taken first. Their share in the collection is about 9.4%.
T cruzi repl = T. cruzi replication inhibition. actives 1.4% (n = 300,000). T. cruzi beta-gal in NIH3T3, luminescence, 90 h. inhibition, % (test concentration not listed);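 active = mean inhibition across valid replicates above about 55%, limit read from the data; inconclusive = mean below that limit but half or more replicates reach it; inactive = mean below it, under half of replicates reach it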;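 also: signal also drops with host cell toxicity which is not excluded here; 0% = plate median of DMSO wells and 100% = zero luminescence signal; higher percent means less beta-gal luminescence so fewer parasites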
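Material: NIH/3T3 host cells with β-galactosidase reporter T. cruzi; Input: 5,000 host fibroblasts per well; Medium: DMEM, 2% fetal bovine serum; Compound: 50 nL DMSO compound solution per well; Schedule: 3 h host attachment, then at least 90 h co-culture; Detection: luminescent β-galactosidase signal after 60 min lysis.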
CSC inhib = blocks cancer stem cells; actives 1.1% (n = 300,000); cancer stem cell-like cells viability, luminescence; AID 2717; inhibition, % at 7.5 µM; in the data active = inhibition above about 75%; inconclusive = no clear call, values can overlap the other calls; tested in HMLE shEcad cells
Beta cell apopt = blocks beta cell apoptosis | INS-1E cytokine-induced death, ATP luminescence, 48 h; percent of positive-control rescue, neutral wells zero | protection from apoptosis, % (test concentration not listed) | actives 0.8% (n = 300,000) | AID 435005;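 active = Every replicate reaches about 75%, or at least half do and their mean reaches it too, limit read from the data; inconclusive = At least half of replicates reach the limit but their mean does not; inactive = Under half of replicates reach the limit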;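 also: 0% = cytokine-treated negative control wells and 100% = positive control rescue; higher means more ATP so stronger rescue from cytokine killing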
Lmaj promast = Leishmania major promastigote growth inhibition; Leishmania major promastigotes, resazurin fluorescence viability; inhibition, % at 10 µM; actives 9% (n = 200,000); AID 1063; in the data active = inhibition above about 50%;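 also: promastigotes grown with compound for 44 hours at 28 °C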
SKKanGAS inh = SKKanGAS growth inhibition. actives 1.3% (n = 300,000). S. pyogenes SKKanGAS, kanamycin growth, BacTiter-Glo, 6 h. AID 1662. inhibition, % at 7.5 µM;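 active = mean replicate score, as percent of positive control median, at least 50; inconclusive = mean below 50 but one replicate at or above 50; inactive = mean and every replicate below 50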;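 also: strain carries kanamycin resistance gene driven by streptokinase promoter and grows in 40 µg/ml kanamycin; loss of luminescence reflects streptokinase promoter inhibition or plain growth inhibition; 0% = median of DMSO wells and 100% = positive control at its reference dose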
Mdm2 MdmX PPI = disrupts the human Mdm2-MdmX interaction. O15151+Q00987. SaOS-2 split-luciferase Mdm2/MdmX complementation, luminescence. inhibition, % at 8 µM. actives 3% (n = 330,000). AID 485346;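 active = inhibition of at least 50% at 8 µM in the primary screen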
Target sequence (O15151 whole entry, looked up): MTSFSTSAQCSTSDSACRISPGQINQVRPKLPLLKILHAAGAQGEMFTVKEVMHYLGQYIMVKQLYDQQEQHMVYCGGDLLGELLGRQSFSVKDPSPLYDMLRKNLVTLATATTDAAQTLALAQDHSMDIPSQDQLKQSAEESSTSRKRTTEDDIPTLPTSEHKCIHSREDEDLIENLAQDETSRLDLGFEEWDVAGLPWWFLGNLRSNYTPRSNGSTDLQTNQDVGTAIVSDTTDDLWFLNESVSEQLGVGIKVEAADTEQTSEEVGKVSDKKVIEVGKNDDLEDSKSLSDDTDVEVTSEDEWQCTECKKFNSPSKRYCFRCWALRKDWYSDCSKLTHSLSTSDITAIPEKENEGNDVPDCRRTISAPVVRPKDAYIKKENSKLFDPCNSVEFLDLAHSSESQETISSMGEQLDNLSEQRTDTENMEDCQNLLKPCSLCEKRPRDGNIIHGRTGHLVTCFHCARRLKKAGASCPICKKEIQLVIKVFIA
Target sequence (Q00987 whole entry, looked up): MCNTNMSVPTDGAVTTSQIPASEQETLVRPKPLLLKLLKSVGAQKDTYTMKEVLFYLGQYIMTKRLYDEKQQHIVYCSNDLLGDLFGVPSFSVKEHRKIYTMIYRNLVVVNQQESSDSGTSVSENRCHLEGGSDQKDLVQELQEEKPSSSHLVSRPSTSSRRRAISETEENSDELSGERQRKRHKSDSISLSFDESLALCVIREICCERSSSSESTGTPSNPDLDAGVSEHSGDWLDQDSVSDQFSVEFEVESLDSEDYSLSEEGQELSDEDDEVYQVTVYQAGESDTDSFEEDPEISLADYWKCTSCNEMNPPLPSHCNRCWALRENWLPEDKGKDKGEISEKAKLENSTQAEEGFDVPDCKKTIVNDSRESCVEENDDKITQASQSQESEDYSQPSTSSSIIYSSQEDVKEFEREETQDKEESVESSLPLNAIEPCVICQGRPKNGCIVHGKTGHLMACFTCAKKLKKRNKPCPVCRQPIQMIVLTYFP
Starred values were filed as active, the others as inactive; ? = inconclusive; · = not tested or not shown.

SMILES	T cruzi repl	CSC inhib	Beta cell apopt	Lmaj promast	SKKanGAS inh	Mdm2 MdmX PPI
COc1cccc(CC2(CO)CCN(Cc3cn(C)nc3C)CC2)c1	-2	1	-2	75*	-8	7
Cc1ccc(SCc2ccc(C(=O)Nc3cccc([N+](=O)[O-])c3C)cc2)cc1	60*	16	-3	-2	-1	44
CC(C)(C)OC(=O)N1CCN(c2ccc(NC(=O)c3ccco3)cc2)CC1	12	·	·	·	-2	8
COC(=O)c1cc(C(=O)OC)cc(-n2c(C)cc(C(=O)COC(=O)CNS(=O)(=O)c3ccc(C)cc3)c2C)c1	1	-4	-15	90*	27	5
CCCCSc1nc2sc3c(c2c(=O)n1-c1ccc(C)cc1)CCN(C)C3	?	-2	134*	·	24	32
Cc1ccc(NC(=O)c2cccc(S(=O)(=O)N(C)c3ccccc3)c2)cc1S(=O)(=O)N1CCOCC1	9	2	2	98*	8	24
Cc1cccc(NC(=S)N(CCN(C)C)Cc2cc3cc(C)cc(C)c3[nH]c2=O)c1	13	20	0	98*	5	·
CCOc1ccc(CNc2ccc(N3CCCC3)cc2)cc1	52	4	109*	100*	2	-12
OCCC1CN(Cc2nc3ccccc3s2)CCN1C1CCCC1 (stereo not given)	10	12	-7	67*	9	25
CCOC(=O)C(C)/C(C)=N/NC(N)=S (stereo not given)	-11	-12	10	61*	-4	-14
O=C(C1CCN(S(=O)(=O)c2cccnc2)CC1)N1CCN(c2cccc(Cl)c2)CC1	6	3	1	17	-5	13
Cc1cccc(NC(=O)C2CCCN(S(=O)(=O)c3ccc4[nH]c(=O)ccc4c3)C2)n1 (stereo not given)	-20	-1	9	·	-1	12
CN(C)CCCNC(=O)/C=C/c1ccc2c(c1)OCO2	45	4	-2	38	-12	-12
CC1O[C@@H](O[C@H](C)CC[C@@H](C)O)C(O)C[C@H]1O (stereo not given in full)	-15	-3	-15	·	0	13
O=C(/C=C\c1ccco1)Oc1cccc2cccnc12	1	9	-2	97*	-1	3
Cc1ccc(CNS(=O)(=O)c2ccc3c(c2)NC(=O)C(C)S3)cc1 (stereo not given)	-4	-16	-6	·	-3	14
Cc1nc2ccccn2c1C(=O)/C=C/c1ccc(F)cc1	-7	27	-7	86*	3	38
O=C(NCCCn1ccnc1)c1ccc(F)cc1	-3	-6	·	·	-3	-2
CCOC(=O)N1CCN(CC(O)COCc2ccccc2)CC1 (stereo not given)	-5	-5	-1	66*	3	-2
CC(C)NC(=O)CCCOc1ccc(Cl)cc1Cl	2	-15	-3	-1	-5	11
Clc1cccc(Cl)c1C1Nc2cccc3cccc(c23)N1	7	11	6	·	59*	13
O=C(/C=C/Nc1ccccc1O)c1ccco1	-1	2	-4	·	3	13
CC1(C)Cn2c(nc(=O)c3c2NCN(CCc2ccccc2)C3)S1	-10	-7	-8	-3	-2	12
O=C(Cn1cnc([N+](=O)[O-])n1)N/N=C/c1ccc(O)cc1O	6	80*	·	-2	10	7
O=S(=O)(c1ccc(-c2csc(Nc3ccc(F)cc3)n2)cc1)N1CCCC1	20	-20	13	64*	3	-9
SMILES	T cruzi repl	CSC inhib	Beta cell apopt	Lmaj promast	SKKanGAS inh	Mdm2 MdmX PPI
Cc1ccc(N(C(=O)CCC(=O)Nc2cc(C)on2)C(C(=O)NC2CCCC2)c2cccs2)cc1 (stereo not given)	-8	-2	-3	54*	-1	-26
CC(Oc1ccc(Cl)cc1Cl)c1nc(-c2ccc(NC(=O)c3ccncc3)cc2)no1 (stereo not given)	55*	83*	·	2	31	40
COc1cc(C(=O)OCC(=O)NCc2ccc(F)cc2)ccc1OCC(C)C	-14	7	-2	·	-17	24
CCOC(CCn1c(SCc2ccc([N+](=O)[O-])cc2)nc2ccccc2c1=O)OCC	38	7	18	51*	23	9
O=C(c1cccc(C(F)(F)F)c1)C1CCCN(Cc2cccn2-c2ncccn2)C1 (stereo not given)	23	-8	9	28	5	42
CCOC(=O)N1CCN(CC(O)COc2ccccc2[N+](=O)[O-])CC1 (stereo not given)	-1	-4	-3	·	-4	0
CC(=O)c1ccccc1OCCCN1CCCCC1	1	0	4	90*	-1	10
COc1ccc(S(=O)(=O)N2CCOC2CNC(=O)C(=O)NCc2ccc(F)cc2)cc1OC (stereo not given)	6	-12	2	·	0	-14
O=C(c1cc(C2CC2)nn1-c1ccccc1)N1CCN(Cc2c(F)cccc2Cl)CC1	·	67	-14	·	·	3
CC(C)Cn1c(N)c(C(=O)COC(=O)C2Cc3ccccc3CN2S(C)(=O)=O)c(=O)n(C)c1=O (stereo not given)	·	47	27	·	·	11
COC(=O)c1c(NC(NC(=O)C(C)(C)C)C(Cl)(Cl)Cl)sc2c1CCC2 (stereo not given)	39	43	11	51*	59*	34
CCN(Cc1ccccc1)c1ccc(/C=N/NC(=O)c2cccc(S(=O)(=O)N3CCOCC3)c2)cc1	12	6	8	91*	4	16
CCCn1c(O)c(N=NC(=O)CNC(=O)c2ccncc2)c2ccccc21	-5	-13	·	·	-2	6
CCOC(=O)C1=C(O)c2ccccc2C(=O)/C1=C\c1ccc(CC)cc1	-32	27	-8	-5	81*	·
C#CC[N+](C)(C)CC#Cc1ccccc1	12	10	·	-4	-6	10
O=C(Nc1ccccc1N1CCOCC1)C1CCN(S(=O)(=O)c2cccc(C(F)(F)F)c2)CC1	7	3	-2	66*	6	12
COc1ccc(N(CC(=O)N2CCN(c3ccc(Cl)cc3)CC2)S(=O)(=O)c2c(C)n[nH]c2C)cc1	27	-9	-6	-8	2	17
O=C(CSCc1ccc([N+](=O)[O-])cc1)Nc1ccccc1C(=O)O	-17	-7	-4	-8	10	3
CCOC(=O)C1=C(C(F)(F)F)Nc2ncnn2C1c1cc(OC)c(OC)cc1OC (stereo not given)	2	0	-8	-1	-7	-26
O=C(c1ccccc1)c1ccc(N2CCNCC2)cc1	·	·	·	75*	·	·
CC(Cc1cccs1)NC(=O)Nc1ccc([N+](=O)[O-])cc1 (stereo not given)	9	2	3	15	-14	-6
COc1ccc(Cl)cc1-n1c(C)cc(C(=O)O)c1C	-11	-9	1	-9	-7	5
CCCCn1c(/C=C/c2ccco2)nc2ccccc21	7	17	-4	63*	5	28

Source: PubChem (several laboratories)
